Experimental data collected from several papers.
Lines come from different studies, so protocols differ.
KIT D816H: Mast/stem cell growth factor receptor Kit (KIT, Homo sapiens, UniProt P10721, D816H)
KIT L576P: Mast/stem cell growth factor receptor Kit (KIT, Homo sapiens, UniProt P10721, L576P)
KIT: Mast/stem cell growth factor receptor Kit (KIT, Homo sapiens, UniProt P10721)
KIT V559D: Mast/stem cell growth factor receptor Kit (KIT, Homo sapiens, UniProt P10721, V559D)

| SMILES | target | assay | setting | quantity | result |
| --- | --- | --- | --- | --- | --- |
| Cc1ccc(NC(=O)c2ccnc(C(F)(F)F)c2)cc1-c1cc(OCCO)nc(N2CCOCC2)c1 | KIT D816H | binding | 1 µM | remaining binding | 99% |
| C=CC(=O)N1CCC([C@@H]2CCNc3c(C(N)=O)c(-c4ccc(Oc5ccccc5)cc4)nn32)CC1 | KIT L576P | enzyme activity, inhibitor | 1 µM | inhibition | 5% |
| N#Cc1ccc(NC(=O)Nc2ccccc2)cc1 | KIT | cell-free assay, competition with immobilised ligand | 25 µM | remaining binding | 49% |
| COc1ccc2[nH]c3c4[nH]c5ccc(OC)cc5c4c4c(c3c2c1)C(=O)NC4=O | KIT V559D | binding | 1 µM | remaining binding | 9% |
| COc1ccc2oc(-c3ccc4nc(N)oc4c3)c/c(=N\c3ccccc3NC(=O)CCN)c2c1 | KIT | binding | 1 µM | remaining binding | 111% |
| C1=C/COCc2cc(ccc2OCCN2CCCC2)Nc2nccc(n2)-c2cccc(c2)COC/1 | KIT V559D | binding | 0.1 µM | remaining binding | 3.7% |
| CC#CC(=O)N1CCC[C@H]1c1nc(-c2ccc(C(=O)Nc3ccccn3)cc2)c2c(N)nccn12 | Mast/stem cell growth factor receptor Kit (KIT, Homo sapiens, UniProt P10721, V559D/V654A) | enzyme activity, inhibitor | 1 µM | inhibition | 0% |
| C#Cc1cnc(Nc2ccnc(CO)c2)nc1Nc1ccccc1S(C)(=O)=NC#N (stereo not drawn) | KIT | cell-free assay | 1 µM | remaining signal | 73% |
| C[C@H]1CC[C@H](n2c3cnccc3c3cnc(Nc4ccc5c(n4)CCN(C(=O)CO)C5)nc32)CC1 | Mast/stem cell growth factor receptor Kit (KIT, Homo sapiens, UniProt P10721, A829P) | cell-free assay | 1 µM | remaining signal | 36% |
| CO[C@@H]1[C@H](N(C)C(=O)c2ccccc2)C[C@H]2O[C@]1(C)n1c3ccccc3c3c4c(c5c6ccccc6n2c5c31)C(=O)NC4 | KIT D816H | enzyme activity, inhibitor | 1 µM | inhibition | 98% |
| CN1CCN(C(=O)c2ccc(NC(=O)Nc3ccc(N(C)c4ccnc(Nc5ccc(CS(C)(=O)=O)cc5)n4)cc3)cc2)CC1 | KIT | binding, competition with immobilised ligand | 1 µM | remaining binding | 0% |
| CCCCC(=O)Nc1ccc(-c2ccc3ncn(CCC)c(=O)c3c2)cn1 | KIT L576P | binding, competition with immobilised ligand | 0.5 µM | remaining binding | 87% |
